Results: ChEMBL document CHEMBL6083228, “A novel hydrophobic tag leads to the efficient degradation of programmed death-ligand 1” (RSC Med Chem, 2024)
The source made the active and inactive calls. No cut-off for these calls is given here.

Tests used:
[1] = target: Programmed cell death 1 ligand 1 (Homo sapiens) (UniProt Q9NZQ7); assay: Induction of hydrophobic tag tethering degradation of PD-L1 in human NCI-H460 cells at 10 uM incubated for 24 hrs by Western blot analysis; format: cell-based
Procedure, shortened: (§1)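 Cells seeded at 1×10^6 per well, incubated overnight, then exposed to DMSO or compound for 24 h. RIPA lysates were denatured at 100 °C for 15 min in SDS-PAGE loading buffer and run on 10% SDS-PAGE. Blots were probed overnight at 4 °C with anti-PD-L1 (1:1000), then a secondary (1:5000), with ECL detection. Bands were semi-quantified by densitometry.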

[2] = target: Programmed cell death 1 ligand 1 (Homo sapiens) (UniProt Q9NZQ7); assay: Induction of hydrophobic tag tethering degradation of PD-L1 in human NCI-H460 cells incubated for 24 hrs by Western blot analysis; format: cell-based; conditions: dose 1-10 µM; procedure, shortened: as §1
NCI-H460 [3] = assay: Cytotoxicity against human NCI-H460 cells at 10 uM incubated for 24 to 72 hrs by MTT assay; format: functional, cell-based; conditions: time 24-72 hrs
Procedure, shortened: (§2)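 NCI-H460 cells seeded at 4×10^3 per well in complete RPMI-1640 (10% FBS, 37 °C, 5% CO2), left 24 h, then given DMSO or compound in DMSO. MTT (5 mg mL⁻¹ in PBS) added after 24, 48 and 72 h exposure, 4 h further; formazan dissolved in isopropanol, absorbance at 570 nm. Triplicate; viability relative to DMSO group (100%).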

[4] = target: Programmed cell death 1 ligand 1 (Homo sapiens) (UniProt Q9NZQ7); assay: Induction of hydrophobic tag tethering degradation of PD-L1 in human NCI-H460 cells at 1 to 10 uM incubated for 24 hrs by Western blot analysis; format: cell-based; conditions: dose 1-10 µM; procedure, shortened: as §1
[5] = target: Programmed cell death 1 ligand 1 (Homo sapiens) (UniProt Q9NZQ7); assay: Induction of hydrophobic tag tethering degradation of PD-L1 in human NCI-H460 cells at 10 uM incubated for 24 hrs in presence of MG132 by Western blot analysis; format: cell-based
[6] = target: Programmed cell death 1 ligand 1 (Homo sapiens) (UniProt Q9NZQ7); assay: Induction of hydrophobic tag tethering degradation of PD-L1 in human HT-1080 cells incubated for 24 hrs by Western blot analysis; format: cell-based; conditions: dose 1-10 µM; procedure, shortened: as §1
[7] = target: Programmed cell death 1 ligand 1 (Homo sapiens) (UniProt Q9NZQ7); assay: Induction of hydrophobic tag tethering degradation of PD-L1 in human NCI-H460 cells by immunofluorescence analysis; format: cell-based
Procedure, shortened: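 NCI-H460 cells exposed to compound at various concentrations were fixed in 4% paraformaldehyde for 15 min at room temperature and blocked with 0.5% BSA for 1 h. Anti-PD-L1 (1:200) was applied overnight at 4 °C, then Alexa Fluor 555 donkey anti-rabbit (1:1000) for 30 min in the dark. Nuclei were stained with DAPI and cells imaged by confocal microscopy.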

[8] = target: Programmed cell death 1 ligand 1 (Homo sapiens) (UniProt Q9NZQ7); assay: Induction of hydrophobic tag tethering degradation of PD-L1 in human NCI-H460 cells at 10 uM by Western blot analysis; format: cell-based; procedure, shortened: as §1
NCI-H460 [9] = assay: Cytotoxicity against human NCI-H460 cells at 0.5 to 10 uM incubated for 24 to 72 hrs by MTT assay; format: functional, cell-based; conditions: dose 0.5-10 µM, time 24-72 hrs; procedure, shortened: as §2

Programmed cell death 1 ligand 1 (Homo sapiens), sequence (Q9NZQ7 whole entry): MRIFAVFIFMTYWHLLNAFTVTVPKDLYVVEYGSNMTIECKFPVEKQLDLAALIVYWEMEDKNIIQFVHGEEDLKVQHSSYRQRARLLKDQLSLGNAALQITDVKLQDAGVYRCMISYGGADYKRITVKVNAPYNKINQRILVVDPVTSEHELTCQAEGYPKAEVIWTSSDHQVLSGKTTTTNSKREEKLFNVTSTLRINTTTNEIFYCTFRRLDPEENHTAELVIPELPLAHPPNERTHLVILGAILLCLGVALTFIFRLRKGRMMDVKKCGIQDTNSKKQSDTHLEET

SMILES	Activity [1]	other results
Cc1c(-c2ccccc2)cccc1-c1ccc(CNCCOCCOCCC(=O)NC(c2ccccc2)c2ccc(C(F)(F)F)cc2)cn1 (centres undefined)	inactive	–
Cc1c(-c2ccccc2)cccc1-c1ccc(CNCCOCCOCCOCCC(=O)NC(c2ccccc2)c2ccc(C(F)(F)F)cc2)cn1 (centres undefined)	inactive	–
Cc1c(COc2ccc(CNCCOCCOCCC(=O)NCCNC(=O)C(C)c3ccc(CC(C)C)cc3)cn2)cccc1-c1ccccc1 (centres undefined)	inactive	–
Cc1c(COc2ccc(CNCCOCCOCCC(=O)NN3CCN(C(c4ccc(F)cc4)c4ccc(F)cc4)CC3)cn2)cccc1-c1ccccc1	Active	Activity [2]: Dose-dependent-effect; Activity (NCI-H460 [3]): Active; Exhibited Mild Cytotoxicity
Cc1c(COc2ccc(CNCCOCCOCCC(=O)NC(c3ccccc3)c3ccccc3)cn2)cccc1-c1ccccc1	Active	Activity [4]: Active; Exhibited Mild Degradation Potency
Cc1c(COc2ccc(CNCCOCCOCCOCCOCCC(=O)NC(C3CCCCC3)C3CCCCC3)cn2)cccc1-c1ccccc1	inactive	–
Cc1c(COc2ccc(CNCCOCCOCCOCCOCCC(=O)NN3CCN(C(c4ccc(F)cc4)c4ccc(F)cc4)CC3)cn2)cccc1-c1ccccc1	inactive	–
Cc1c(-c2ccccc2)cccc1-c1ccc(CNCCOCCOCCC(=O)NN2CCN(C(c3ccc(F)cc3)c3ccc(F)cc3)CC2)cn1	Active	Activity [2]: Dose-dependent-effect; Activity [5]: Not active; Result Indicates That Degradation Of Pd-L1 Occurs Through Proteosome Pathway; Activity [6]: Dose-dependent-effect; Activity [7]: Dose-dependent-effect; Activity [8]: Time-dependent-effect; Almost No Degradation Activity Observed For 72 Hrs; Activity (NCI-H460 [9]): Not active; Exhibited Almost No Cytotoxicity
Cc1c(COc2ccc(CNCCOCCOCCOCCC(=O)NC34CC5CC(CC(C5)C3)C4)cn2)cccc1-c1ccccc1	inactive	–
Cc1c(COc2ccc(CNCCOCCOCCOCCOCCC(=O)NC34CC5CC(CC(C5)C3)C4)cn2)cccc1-c1ccccc1	inactive	–
Cc1c(-c2ccccc2)cccc1-c1ccc(CNCCOCCOCCC(=O)NC(c2ccccc2)c2ccccc2)cn1	inactive	–
Cc1c(COc2ccc(CNCCOCCOCCOCCC(=O)NC(C3CCCCC3)C3CCCCC3)cn2)cccc1-c1ccccc1	inactive	–
Cc1c(COc2ccc(CNCCOCCOCCOCCC(=O)NN3CCN(C(c4ccc(F)cc4)c4ccc(F)cc4)CC3)cn2)cccc1-c1ccccc1	inactive	–
Cc1c(COc2ccc(CNCCOCCOCCOCCOCCC(=O)NCCNC(=O)C(C)c3ccc(CC(C)C)cc3)cn2)cccc1-c1ccccc1 (centres undefined)	inactive	–
Cc1c(-c2ccccc2)cccc1-c1ccc(CNCCOCCOCCOCCOCCC(=O)NC(c2ccccc2)c2ccccc2)cn1	Active	–
Cc1c(COc2ccc(CNCCOCCOCCOCCC(=O)NC(c3ccccc3)c3ccccc3)cn2)cccc1-c1ccccc1	Active	Activity [4]: Active; Exhibited Mild Degradation Potency
Cc1c(-c2ccccc2)cccc1-c1ccc(CNCCOCCOCCOCCC(=O)NN2CCN(C(c3ccc(F)cc3)c3ccc(F)cc3)CC2)cn1	Active	Activity [2]: Dose-dependent-effect; Activity [5]: Not active; Result Indicates That Degradation Of Pd-L1 Occurs Through Proteosome Pathway; Activity [6]: Dose-dependent-effect; Activity [7]: Dose-dependent-effect; Activity [8]: Time-dependent-effect; Almost No Degradation Activity Observed For 72 Hrs; Activity (NCI-H460 [9]): Not active; Exhibited Almost No Cytotoxicity

SMILES	Activity [1]	other results
Cc1c(COc2ccc(CNCCOCCOCCOCCOCCC(=O)NC(c3ccccc3)c3ccccc3)cn2)cccc1-c1ccccc1	Active	–
Cc1c(-c2ccccc2)cccc1-c1ccc(CNCCOCCOCCC(=O)NC(c2ccc(F)cc2)c2ccc(F)cc2)cn1	inactive	–
Cc1c(COc2ccc(CNCCOCCOCCOCCOCCOCCC(=O)NC(c3ccccc3)c3ccccc3)cn2)cccc1-c1ccccc1	inactive	–
Cc1c(-c2ccccc2)cccc1-c1ccc(CNCCOCCOCCOCCC(=O)NC(c2ccc(F)cc2)c2ccc(F)cc2)cn1	inactive	–
Cc1c(COc2ccc(CNCCOCCOCCOCCOCCOCCC(=O)NC34CC5CC(CC(C5)C3)C4)cn2)cccc1-c1ccccc1	Active	–
Cc1c(COc2ccc(CNCCOCCOCCOCCOCCC(=O)NC(c3ccccc3)c3ccc(C(F)(F)F)cc3)cn2)cccc1-c1ccccc1 (centres undefined)	inactive	–
Cc1c(COc2ccc(CNCCOCCOCCOCCOCCOCCC(=O)NCCNC(=O)C(C)c3ccc(CC(C)C)cc3)cn2)cccc1-c1ccccc1 (centres undefined)	inactive	–
Cc1c(-c2ccccc2)cccc1-c1ccc(CNCCOCCOCCOCCOCCC(=O)NN2CCN(C(c3ccc(F)cc3)c3ccc(F)cc3)CC2)cn1	inactive	–
Cc1c(COc2ccc(CNCCOCCOCCC(=O)NC34CC5CC(CC(C5)C3)C4)cn2)cccc1-c1ccccc1	inactive	–
Cc1c(COc2ccc(CNCCOCCOCCC(=O)NC(C3CCCCC3)C3CCCCC3)cn2)cccc1-c1ccccc1	inactive	–
Cc1c(-c2ccccc2)cccc1-c1ccc(CNCCOCCOCCOCCOCCC(=O)NC(c2ccc(F)cc2)c2ccc(F)cc2)cn1	inactive	–
Cc1c(-c2ccccc2)cccc1-c1ccc(CNCCOCCOCCOCCOCCC(=O)NC(c2ccccc2)c2ccc(C(F)(F)F)cc2)cn1 (centres undefined)	inactive	–
Cc1c(COc2ccc(CNCCOCCOCCC(=O)NC(c3ccccc3)c3ccc(C(F)(F)F)cc3)cn2)cccc1-c1ccccc1 (centres undefined)	inactive	–
Cc1c(-c2ccccc2)cccc1-c1ccc(CNCCOCCOCCOCCC(=O)NC(c2ccccc2)c2ccccc2)cn1	Active	–
Cc1c(COc2ccc(CNCCOCCOCCOCCC(=O)NCCNC(=O)C(C)c3ccc(CC(C)C)cc3)cn2)cccc1-c1ccccc1 (centres undefined)	inactive	–
Cc1c(COc2ccc(CNCCOCCOCCOCCOCCOCCC(=O)NC(C3CCCCC3)C3CCCCC3)cn2)cccc1-c1ccccc1	inactive	–
